Assay [1] concerns Aphis craccivora. In words: Insecticidal activity against Aphis craccivora (cowpea aphid) assessed as mortality at 500 mg/l. Format: functional. In a few lines: (§1)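 Compounds dissolved in DMF, then diluted with water containing Triton X-100 (0.1 mg L−1) to test concentrations of 500.0, 250.0 and 125.0 mg L−1, plus others; mortality of cowpea aphids was scored.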
In assay [2] the test system is Aphis craccivora. In words: Insecticidal activity against Aphis craccivora (cowpea aphid) assessed as mortality. The assay is classed as functional. An outline of the steps:
as §1

This note sets out measurements from ChEMBL document CHEMBL3046450, “Pyrrole- and dihydropyrrole-fused neonicotinoids: design, synthesis, and insecticidal evaluation” (2013).

In brackets after ≈: the same amount, converted by molar mass.

Consider `CCOc1c([N+](=O)[O-])c(N(CC)Cc2ccc(Cl)nc2)n(C)c1C`, for which, in the assay on Aphis craccivora [1], the Activity was found to be 84%.

On to `CCCOc1c([N+](=O)[O-])c(N(CC)Cc2ccc(Cl)nc2)n(C)c1C`, for which the Activity in the assay on Aphis craccivora [1] is listed as 77%.

For orientation: LC50 means the concentration lethal to half of the exposed cells or organisms. `CCCCOC1C([N+](=O)[O-])=C2N(Cc3ccc(Cl)nc3)CCN2C1(C)OCCCC` (stereo unspecified): the Activity in the assay with Aphis craccivora [1] was determined as 100%. Also, in the assay with Aphis craccivora [2], the LC50 stood at 3.4 µg/mL (≈ 7.75 µM). For `CC1C(=O)C([N+](=O)[O-])=C2N(Cc3ccc(Cl)nc3)CCN21` (stereo unspecified), in that order: 100% and 43.5 µg/mL (≈ 141 µM). The matching figures for `CC12OCCOC1C([N+](=O)[O-])=C1N(Cc3ccc(Cl)nc3)CCN12` (stereo unspecified): 100% and 10 µg/mL (≈ 28.3 µM). The matching figures for `CC12OCCCOC1C([N+](=O)[O-])=C1N(Cc3ccc(Cl)nc3)CCN12` (stereo unspecified): 100% and 11.1 µg/mL (≈ 30.3 µM). Regarding `CC12OCCCCOC1C([N+](=O)[O-])=C1N(Cc3ccc(Cl)nc3)CCN12` (stereo unspecified), the Activity in the assay on Aphis craccivora [1] is given as 100%. The LC50 with Aphis craccivora [2] came out at 14.8 µg/mL (≈ 38.9 µM). For `COc1c([N+](=O)[O-])c2n(c1C)CCN2Cc1ccc(Cl)nc1`, in that order: 100% and 14.6 µg/mL (≈ 45.2 µM).

Turning to `CCOc1c([N+](=O)[O-])c2n(c1C)CCN2Cc1ccc(Cl)nc1`, the Activity with Aphis craccivora [1] worked out at 100%. In addition, in the assay with Aphis craccivora [2], the LC50 turned out to be 37.3 µg/mL (≈ 111 µM). The matching figures for `CCCOc1c([N+](=O)[O-])c2n(c1C)CCN2Cc1ccc(Cl)nc1`: 100% and 24.5 µg/mL (≈ 69.8 µM). The matching figures for `CCCCOc1c([N+](=O)[O-])c2n(c1C)CCN2Cc1ccc(Cl)nc1`: 100% and 39.5 µg/mL (≈ 108 µM). As for `CCN(Cc1ccc(Cl)nc1)C1=C([N+](=O)[O-])C(OC)C(C)(O)N1C` (stereo unspecified), the Activity in the assay with Aphis craccivora [1] turned out to be 21.6%. Turning to `CCOC1C([N+](=O)[O-])=C(N(CC)Cc2ccc(Cl)nc2)N(C)C1(C)O` (stereo unspecified), the Activity with Aphis craccivora [1] is 29.7%. Still for that read-out and setting: the same measure for `CCCOC1C([N+](=O)[O-])=C(N(CC)Cc2ccc(Cl)nc2)N(C)C1(C)O` (stereo unspecified): 19%.

For `CCN(Cc1ccc(Cl)nc1)C1=C([N+](=O)[O-])C(OC(C)C)C(C)(O)N1C` (stereo unspecified), the Activity with Aphis craccivora [1] came out at 21.2%. Same read-out and setting: under `CCCCOC1C([N+](=O)[O-])=C(N(CC)Cc2ccc(Cl)nc2)N(C)C1(C)O` (stereo unspecified) stands 16.4%; under `CCN(Cc1ccc(Cl)nc1)c1c([N+](=O)[O-])c(OC)c(C)n1C`, 91%. Regarding `CC1(O)C(O)C([N+](=O)[O-])=C2N(Cc3ccc(Cl)nc3)CCN21` (stereo unspecified), the Activity with Aphis craccivora [1] amounted to 100%. Further, in the assay with Aphis craccivora [2], the LC50 was determined as 2 µg/mL (≈ 6.12 µM). The matching figures for `COC1C([N+](=O)[O-])=C2N(Cc3ccc(Cl)nc3)CCN2C1(C)OC` (stereo unspecified): 100% and 0.7 µg/mL (≈ 1.97 µM). On to `CCOC1C([N+](=O)[O-])=C2N(Cc3ccc(Cl)nc3)CCN2C1(C)OCC` (stereo unspecified), for which, in the assay with Aphis craccivora [1], the Activity was 100%. Moreover, the 50% lethal concentration (LC50) with Aphis craccivora [2] was found to be 0.6 µg/mL (≈ 1.57 µM).

Take `CCCOC1C([N+](=O)[O-])=C2N(Cc3ccc(Cl)nc3)CCN2C1(C)OCCC` (stereo unspecified): the Activity in the assay on Aphis craccivora [1] turned out to be 100%. Also, the LC50 with Aphis craccivora [2] came to 0.8 µg/mL (≈ 1.95 µM).

As to `O=[N+]([O-])/N=C1\NCCN1Cc1ccc(Cl)nc1` [IMIDACLOPRID], the Activity in the assay with Aphis craccivora [1] was found to be 100%. Besides, the LC50 in the assay on Aphis craccivora [2] is 8.9 µg/mL (≈ 34.8 µM).
